Data as given in ChEMBL document CHEMBL1129366, “Novel selective PDE IV inhibitors as antiasthmatic agents. Synthesis and biological activities of a series of 1-aryl-2,3-bis(hydroxymethyl)naphthalene lignans” (J Med Chem, 1996).
“And” between values parts separate entries of the source, which are not always exact repeats. Equal entries are not always repeated.

Legend:
[1] = target: Phosphodiesterase 4 (Homo sapiens, UniProt P27815+Q08499+Q07343+Q08493); experiment: Inhibition in vitro of Phosphodiesterase 4 activity isolated from guinea pig lung; format: protein assay, Cavia porcellus; settings: target entry is the homologue from another species
How it was run: (§1)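 PDEs came from guinea pig cardiac ventricle (types I, III) and lung (types IV, V). Tissue was homogenized at pH 6.5 with protease inhibitors and spun at 25000G, and the supernatant was run on DEAE-Sephacrose with a 50–1000 mM sodium acetate gradient. Assay: 40 mM Tris-HCl pH 8.0, 5 mM MgCl2, 4 mM 2-mercaptoethanol, 1.0 μM [3H]cAMP or [3H]cGMP, 20 min at 30 °C, substrate hydrolysis ≤20%. Triplicates at 3–4 inhibitor levels; IC50 read graphically.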

[2] = tested on: Cavia porcellus; experiment: Reduced histamine-induced bronchoconstriction in anesthetized guinea pig at 3 mg/kg intravenous dose; format: functional
How it was run: (§2)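 Anesthetized guinea pigs immobilized with gallamine triethiodide (5 mg/kg iv) and artificially ventilated. Histamine dihydrochloride (2 μg/kg) given iv via the lateral saphenous vein at 10 min intervals. Compound suspended in saline with Tween 80, given iv 1 min before histamine. Pulmonary inflation pressure recorded as the bronchospasm index; result expressed as percent inhibition of histamine-induced bronchoconstriction.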

[3] = tested on: Cavia porcellus; experiment: Change in heart rate in guinea pigs after 3 mg/kg intravenous dose; format: functional
How it was run: (§3)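 Anesthetized guinea pigs in the histamine bronchospasm setup, with spontaneous breathing abolished by gallamine triethiodide (5 mg/kg iv). Heart rate was taken by cardiography triggered on the ECG R wave (standard limb lead II). Test agent was suspended in saline with Tween 80 and given iv 1 min before histamine. The value is the post-dose rate minus the basal rate (basal 230–330 beats/min).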

[4] = target: T1, Phosphodiesterase 3 (Homo sapiens, UniProt Q14432+Q13370); experiment: Inhibition in vitro of Phosphodiesterase 3 isolated from guinea pig cardiac ventricle; format: protein assay, Cavia porcellus; settings: target entry is the homologue from another species; how it was run: as §1
[5] = target: Phosphodiesterase 1 (Cavia porcellus); experiment: Inhibition in vitro of Phosphodiesterase 1 isolated from guinea pig cardiac ventricle
[6] = tested on: Cavia porcellus; experiment: Reduced histamine-induced bronchoconstriction in anesthetized guinea pig at 0.3 mg/kg intravenous dose; format: functional
[7] = tested on: Cavia porcellus; experiment: Change in heart rate in guinea pigs after 0.3 mg/kg intravenous dose; format: functional; how it was run: as §3
[8] = tested on: Cavia porcellus; experiment: Reduced histamine-induced bronchoconstriction in anesthetized guinea pig at 1 mg/kg intravenous dose; format: functional; how it was run: as §2
[9] = tested on: Cavia porcellus; experiment: Change in heart rate in guinea pigs after 1 mg/kg intravenous dose; format: functional; how it was run: as §3
[10] = tested on: Cavia porcellus; experiment: Inhibition of antigen-induced bronchoconstriction in anesthetized guinea pig at 3 mg/kg intravenous dose; format: functional
[11] = tested on: Cavia porcellus; experiment: Inhibition of histamine-induced bronchoconstriction in anesthetized guinea pig at 3 mg/kg intravenous dose
[12] = tested on: Cavia porcellus; experiment: Inhibition of histamine-induced bronchoconstriction in anesthetized guinea pig at 0.03 mg/kg intravenous dose
[13] = tested on: Cavia porcellus; experiment: Reduced histamine-induced bronchoconstriction in anesthetized guinea pig at 0.03 mg/kg intravenous dose; format: functional
[14] = tested on: Cavia porcellus; experiment: Change in heart rate in guinea pigs after 0.1 mg/kg intravenous dose; format: functional; how it was run: as §3
[15] = tested on: Cavia porcellus; experiment: Change in heart rate in guinea pigs after 0.03 mg/kg intravenous dose; format: functional; how it was run: as §3
[16] = tested on: Cavia porcellus; experiment: Reduced histamine-induced bronchoconstriction in anesthetized guinea pig at 0.1 mg/kg intravenous dose; format: functional
[17] = tested on: Cavia porcellus; experiment: (§4) Inhibition of antigen-induced bronchoconstriction in anesthetized guinea pig at 0.1 mg/kg intravenous dose; format: functional
[18] = tested on: Cavia porcellus; experiment: Change in guinea pig heart rate after intravenous administration of 0.1 mg/kg; format: functional; how it was run: as §3
[19] = tested on: Cavia porcellus; experiment: as §4; format: functional; remark: listed apart in the source
[20] = Inhibition of Phosphodiesterase 5 from guinea pig lung; design: species or system Cavia porcellus; how it was run: as §1
[21] = tested on: Cavia porcellus; experiment: Inhibition of histamine-induced bronchoconstriction in anesthetized guinea pig at 0.1 mg/kg intravenous dose
[22] = target: Phosphodiesterase 1 (Homo sapiens, UniProt P54750+Q01064+Q14123); experiment: Inhibition of Phosphodiesterase 1 from guinea pig cardiac ventricle; format: protein assay, Cavia porcellus; settings: target entry is the homologue from another species
How it was run: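 PDE I pooled from DEAE-Sepharose fractions of guinea pig cardiac ventricle homogenate (pH 6.5 buffer with protease inhibitors, sodium acetate gradient). Assay buffer 40 mM Tris-HCl pH 8.0, 5 mM MgCl2, 4 mM 2-mercaptoethanol. Substrate [3H]cAMP or [3H]cGMP at 1.0 μM, hydrolysis kept ≤20%. Run 20 min at 30 °C, inhibitors in DMSO. Triplicates at 3–4 concentrations, IC50 read graphically from means.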

[23] = Inhibition of Phosphodiesterase 4 from guinea pig lung; design: species or system Cavia porcellus; how it was run: as §1
[24] = target: T1, Phosphodiesterase 3; experiment: Inhibition of Phosphodiesterase 3 from guinea pig cardiac ventricle; format: protein assay, Cavia porcellus; settings: target entry is the homologue from another species; how it was run: as §1

Row | IC50 [1] [µM] | IC50 [4] [µM] | IC50 [5] [µM] | Compound | Heart rate [7] [beats min-1] | other results
1 | 0.5 | – | – | COc1cc2cc3c(c(-c4cc(OC)c(OC)c(OC)c4)c2cc1OC)C(=O)OC3 | – | –
2 | 0.3 | 0.9 | 60 | COc1cc2cc(CO)c(CO)c(-c3cc(OC)c(OC)c(OC)c3)c2cc1OC | – | Reduction [2]: 89%; Delta beats/min [3]: 79
3 | 5 | 8 | 40 | COc1cc2cc(CO)c(CO)c(Cc3cc(OC)c(OC)c(OC)c3)c2cc1OC | – | –
4 | 0.03 | 50 | – | CCCCn1ccc(-c2c(CO)c(CO)cc3cc(OCC)c(OCC)cc23)cc1=O | -5 | Reduction [6]: 47%
5 | 0.2 | 20 | > 100 | COc1cc2cc(CO)c(CO)c(C3=CC=NC(=O)C3)c2cc1OC | – | –
6 | 0.6 | 20 | – | COc1cc2cc(CO)c(CO)c(-c3ccn(C)c(=O)c3)c2cc1OC | – | –
7 | 0.45 | 7 | – | CCOc1cc2cc(CO)c(CO)c(-c3ccn(CCOC)c(=O)c3)c2cc1OC | 4 | Reduction [6]: 30%; Reduction [8]: 76%; Reduction [2]: 98%; Heart rate [3]: 6 beats min-1; Heart rate [9]: 7 beats min-1
8 | 0.05 | 20 | 50 | CCOc1cc2cc(CO)c(CO)c(-c3cc(N)c(OC)c(OC)c3)c2cc1OCC.Cl | – | Reduction ([6]; 0.3 mg/kg): 45% and 90%; ED50 [10]: > 10 mg/kg; Reduction [8]: 69%; Heart rate [9]: 1 beats min-1; ED50 [11]: 0.39 mg/kg
9 | 0.005 | 0.06 | > 100 | COc1cc2cc(CO)c(CO)c(-c3cc(OC)c(OC)c(C(=O)N(C)C)c3)c2cc1OC | 50 | Reduction [6]: 69%; ED50 [12]: 0.03 mg/kg; Reduction [13]: 59%; Heart rate [14]: 28 beats min-1; Heart rate [15]: 1 beats min-1; Reduction [16]: 83%
10 | 0.5 | 14 | – | COCCn1ccc(-c2c(CO)c(CO)cc3cc(OC)c(OC)cc23)cc1=O | 3 | Reduction [2]: 70%; Heart rate [14]: 1 beats min-1; Reduction [16]: 34%; ED50 [17]: 0.16 mg/kg
11 | 20 | > 100 | > 100 | COc1cc2cc(CO)c(CO)cc2cc1OC | – | –
12 | 0.05 | 0.09 | 100 | COc1cc2cc(CO)c(CO)c(-c3cc(OC)c(OC)c(S(C)(=O)=O)c3)c2cc1OC | -7 | Reduction [6]: 71%; ED50 [12]: 0.093 mg/kg; Reduction [13]: 34%; Heart rate [14]: 1 beats min-1; Heart rate [15]: 3 beats min-1; Reduction [16]: 57%
13 | 0.057 | 57 | – | CCOc1cc2cc(CO)c(CO)c(-c3ccn(CCOC)c(=O)c3)c2cc1OCC | 5 | Reduction [6]: 92%; Heart rate [18]: 5 beats min-1; ED50 [19]: 2.3 mg/kg; Heart rate [3]: 5 beats min-1; Reduction [16]: 60%; ED50 [17]: 0.08 mg/kg
14 | > 30 | > 100 | > 100 | COc1cc(-c2c(CO)c(CO)cc3cc4c(cc23)OCO4)cc(OC)c1OC | – | –
15 | 0.2 | 1 | – | COc1ccc(-c2c(CO)c(CO)cc3cc(OC)c(OC)cc23)cc1OC | – | –
16 | 0.07 | 2 | 100 | COc1cc2cc(CO)c(CO)c(-c3cc(NC(C)=O)c(OC)c(OC)c3)c2cc1OC | – | –
17 | 40 | 20 | 30 | COc1ccc2c(-c3cc(OC)c(OC)c(OC)c3)c(CO)c(CO)cc2c1 | – | –
18 | – | – | – | COc1ccc(C2CNC(=O)C2)cc1OC1CCCC1 (centres undefined) [ROLIPRAM] | – | IC50 [20]: > 100 µM; Reduction [8]: 72%; ED50 [21]: 0.01 mg/kg; IC50 [22]: > 100 µM; Heart rate [9]: 3 beats min-1; Heart rate [14]: 9 beats min-1; Reduction [16]: 79%; IC50 [23]: 1.9 µM; IC50 [24]: > 100 µM; ED50 [17]: 19 mg/kg
